# Bioassay records as filed in PubChem BioAssay.
# An excerpt weighted towards active compounds, which were near 2% of everything screened.
# LMPTP block: LMPTP phosphatase inhibitors, primary screen, biochemical, fluorescence intensity, uHTS | Low molecular weight phosphotyrosine protein phosphatase (Homo sapiens), P24666 | recombinant LMPTP-A, OMFP fluorogenic substrate | inhibition, % at 20 µM | 0.22% of 360,000 active | AID 651560, 2012;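 active = compounds that cut the enzyme signal by at least half of the control window in the single-dose screen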;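 note: plate controls were DMSO wells with enzyme plus substrate for no effect and substrate without enzyme for full effect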
#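 test system = LMPTP-A | amount = 0.625 nM LMPTP-A final | reagent = fluorogenic phosphatase substrate OMFP at 400 µM final | incubation = 50 min at room temperature | benchmarks = no-enzyme low control, uninhibited high control | medium = Bis-Tris pH 6.0, DTT, detergent | signal = fluorescence intensity of OMFP turnover product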
# DNMT1 block: human DNMT1 methyltransferase inhibitors, primary screen, biochemical, molecular beacon, fluorescence, HinP1I cleavage, uHTS. AID 588458, 2011. DNA (cytosine-5)-methyltransferase 1 (Homo sapiens), P26358. inhibition (reported as % activation of signal), % at 10 µM. 0.83% of 360,000 active; in the data active = inhibition above about 50%
# Scp-1 inhibitor: Scp-1 phosphatase inhibitors, primary screen, biochemical, colorimetric, uHTS; Carboxy-terminal domain RNA polymerase II polypeptide A small phosphatase 1 (Homo …; Recombinant Scp1, phosphopeptide, malachite green phosphate absorbance; inhibition, % at 20 µM; 0.88% of 340,000 active; AID 493091, 2011;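 active = inhibition above about 50% at 20 µM, limit read from the data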;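 note: plate controls were DMSO wells with enzyme for no effect and wells lacking enzyme for full effect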
# Target sequence (Q9GZU7 76-261 limits assumed): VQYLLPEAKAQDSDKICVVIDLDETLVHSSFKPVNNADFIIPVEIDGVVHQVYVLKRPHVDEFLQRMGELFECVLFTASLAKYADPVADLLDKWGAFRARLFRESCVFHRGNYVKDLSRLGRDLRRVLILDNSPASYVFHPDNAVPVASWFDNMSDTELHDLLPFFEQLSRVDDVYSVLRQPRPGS
#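 Incubation: 45 min enzyme reaction at room temperature / System: truncated SCP-1 phosphatase (76-261aa) / Reagent: Phospho 17-mer peptide substrate / Buffer or medium: Acidic Tris acetate buffer with magnesium and detergent / Signal: absorbance at 630 nm / Doses: one concentration, 20 µM, with 1.0% DMSO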
# STEP inh: STEP phosphatase inhibitors, primary screen, biochemical, fluorescence intensity, uHTS; Tyrosine-protein phosphatase non-receptor type 5 (Homo sapiens), P54829; recombinant STEP, OMFP fluorogenic substrate; inhibition, % at 20 µM; 0.25% of 360,000 active;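 active = inhibition at 20 µM, scaled per plate between control wells, above about 37%, limit read from the data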;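 note: 0% = DMSO with enzyme and substrate and 100% = substrate only without enzyme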
#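 System: STEP (striatal-enriched tyrosine phosphatase) enzyme, cell-free; medium: Bis-Tris pH 6.0 buffer with DTT, detergent; dosing: 20 µM, 1% DMSO; times: reaction 20 min, ambient temperature; detection: fluorescence, 480/540 nm; read-out basis: normalized % inhibition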
# CSN inh: inhibitors of CSN-mediated cullin deneddylation, primary screen, biochemical, fluorescence polarization, uHTS; COP9 signalosome complex subunit 5 (Homo sapiens), Q92905; 0.38% of 360,000 active; inhibition, % at 12.5 µM; AID 651999, 2013; Purified CSN, SCF-Nedd8-OG deneddylation;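 active = pattern-corrected inhibition above about 35%, with an unprinted fluorescence ratio check between 0.5 and 1.5, limit read from the data, passing the limit was not always enough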;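 note: 0% = enzyme with substrate and 100% = substrate without enzyme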
# Target sequence (Q92905 whole entry, looked up, one chain of several): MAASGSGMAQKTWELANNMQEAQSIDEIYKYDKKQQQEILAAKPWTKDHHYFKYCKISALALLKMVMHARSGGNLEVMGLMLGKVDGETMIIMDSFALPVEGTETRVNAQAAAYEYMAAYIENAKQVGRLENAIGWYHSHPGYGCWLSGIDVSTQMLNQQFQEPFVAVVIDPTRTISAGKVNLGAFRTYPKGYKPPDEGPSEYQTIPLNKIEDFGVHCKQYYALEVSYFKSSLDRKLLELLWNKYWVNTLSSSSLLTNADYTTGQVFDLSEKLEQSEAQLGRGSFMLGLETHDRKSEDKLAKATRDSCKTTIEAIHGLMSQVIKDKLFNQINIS
#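 Material: purified human Csn5 enzyme expressed in HEK293T cells / Medium: Tris buffer pH 7.5, NaCl, DTT, Tween-20, trehalose, ovalbumin / Compound dosing: 12.5 µM single point / Schedule: 90 min incubation of compound, enzyme and substrate at room temperature / Signal: fluorescence polarization of the substrate / Control set: no-enzyme wells high, enzyme-with-substrate wells low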
# SUMO1 PPI mod: modulators of SUMO1 protein-protein interactions, primary screen, biochemical, uHTS; Small ubiquitin-related modifier 1 (Homo sapiens), P63165; SUMO1 binding to a labelled peptide, TR-FRET, 1 h; inhibition, % at 20 µM; 0.33% of 360,000 active; in the data active = inhibition above about 37%
# Target sequence (P63165 whole entry, looked up): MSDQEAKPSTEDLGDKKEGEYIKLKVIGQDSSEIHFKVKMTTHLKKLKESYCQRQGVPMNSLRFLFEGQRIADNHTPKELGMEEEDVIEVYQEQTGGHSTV
# DNMT1 inh conf: DNMT1 methyltransferase inhibitor retest, confirmation, biochemical, molecular beacon, fluorescence, single concentration; shares compounds with DNMT1 block; DNMT1 molecular beacon HinP1I cleavage; inhibition, % at 10 µM; 8% of 2,300 active; AID 602385, 2012;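 active = average inhibition of at least 30% in the single-concentration confirmation test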
# DNMT1 interf: shows spectral interference in the DNMT1 beacon assay. shares compounds with DNMT1 block. DNMT1 molecular beacon spectral interference counterscreen, fluorescence 485/520. activation (fluorescence interference), % at 10 µM. 1% of 2,300 active. AID 602387;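 active = activation of at least 30% at 10 µM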;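 note: DNMT1 catalytic domain with a HinP1I cleavage step and a FAM/dabcyl DNA beacon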
# Active calls of the source: *; nt = not tested or not shown.
SMILES,LMPTP block,DNMT1 block,Scp-1 inhibitor,STEP inh,CSN inh,SUMO1 PPI mod,DNMT1 inh conf,DNMT1 interf
O=C(CC1Oc2ccccc2NC1=O)NC1CC1 (stereo not drawn),0,97*,nt,2,0,0,2,3
O=c1[nH]nnc2c1sc1nc(N3CCOCC3)c3c(c12)CCCC3,-14,95*,-2,0,6,-1,7,10
CN(C)S(=O)(=O)c1cccc(NC(=O)CN2C(=O)NC(CCc3ccccc3)C2=O)c1 (stereo not drawn),0,-2,-4,-2,-6,3,nt,nt
CSCC[C@H](N)C(=O)NCC1CCC(C(=O)Nc2ccc3c(c2)OCO3)CC1 (stereo partly drawn),0,0,7,-2,2,7,nt,nt
O=C(CN1C(=O)c2ccccc2C1=O)Nc1ccc(-c2nc3ccccc3o2)cc1,0,78*,-6,2,-1,-5,2,2
CCCNC(=O)C[C@@H]1C[C@H]2c3cc(NC(=O)c4ccc5c(c4)OCO5)ccc3O[C@H]2[C@@H](CO)O1,-3,1,nt,-3,-7,0,nt,nt
Cc1cccc2cc3c(N)c(C#N)sc3nc12,3,-5,-8,-4,2,-8,nt,nt
O=S(=O)(c1cccc2cccc(Cl)c12)N1CCCC1,1,0,-1,-3,-6,-8,nt,nt
CCOC(=O)C(=CNc1cc(OC)ccc1-n1cccc1)C(=O)OCC,5,0,-11,3,2,-4,nt,nt
CC1CCCN(CCCNC(=O)C2CCC(CNS(=O)(=O)c3cccc4nsnc34)CC2)C1 (stereo not drawn),0,50*,1,-3,-3,-30,4,2
CCCCCn1c(N)c(-c2nc3ccccc3s2)c2c([N+](=O)[O-])nn(CC)c(=O)c21,4,-3,-5,3,3,11,nt,nt
Cc1cc2cc(CNS(=O)(=O)c3ccc4ccccc4c3)ccc2n1C,9,54*,-4,2,0,-17,4,1
COc1ccc2c(Cl)c(C(=O)N/N=C/c3ccc4c(c3)OCO4)sc2c1,16,62*,0,3,7,-2,2,-4
COc1cccc(/C=C/C(=O)NCc2ccc(S(N)(=O)=O)cc2)c1,-2,0,-4,3,-1,-10,nt,nt
CCn1c(C)cc(/C=C2\NC(=O)N(CC(=O)Nc3cccc(C)c3)C2=O)c1C,1,-24,1,4,10,-11,nt,nt
O=C1N/C(=C/c2ccc(Br)cc2)C(O)=C1C=NCc1ccccc1,0,62*,-2,-2,-1,-3,0,1
CC(=O)NC12CC3CC(C1)CC(C(=O)OCC(=O)c1cc(C)n(C)c1C)(C3)C2,-1,51*,-3,2,-1,0,3,2
CC1(C(=O)NS(=O)(=O)C2CC2)CCCN(C(=O)c2cccc(Cl)c2)C1 (stereo not drawn),-2,65*,nt,-1,3,1,2,1
Cc1ccccc1S(=O)(=O)NC(=O)C1(C)CCN1C(=O)C1(c2ccc(Cl)cc2)CCC1 (stereo not drawn),-4,2,nt,-3,0,1,nt,nt
S=C(NCCN1CCOCC1)Nc1ccc(Cl)cc1Cl,-3,3,-7,1,2,2,nt,nt
COc1ccc2nc(N3CCCC3)[nH]c2c1,-1,88*,-8,1,-6,-1,6,2
O=C(COC(=O)Cc1ccsc1)Nc1ccc(Cl)c(S(=O)(=O)N2CCOCC2)c1,0,77*,-5,-2,5,-2,1,3
C[C@@H](NC(=O)Cn1ccc(NC(=O)OCc2ccccc2)nc1=O)c1cccc2ccccc12,0,-6,6,2,0,-5,nt,nt
Cc1ccc(-n2cc3c(-c4cccc(Br)c4)nnc(C)c3n2)cc1,7,64*,13,-17,-79,1,16,0
CN(Cc1c(C(=O)N/N=C/c2cccc(O)c2)nnn1-c1nonc1N)C1CCCCC1,0,5,3,0,1,-3,nt,nt
SMILES,LMPTP block,DNMT1 block,Scp-1 inhibitor,STEP inh,CSN inh,SUMO1 PPI mod,DNMT1 inh conf,DNMT1 interf
CCN(CC)C(=O)CC(c1cc(OC)c(OC)c(OC)c1)c1c(OC)cc(OC)c2c(-c3ccccc3)cc(=O)oc12 (stereo not drawn),18,84*,71*,3,34,-6,8,6
O=c1nc(Nc2ccc(Br)cc2)sc2ccc([N+](=O)[O-])cc12,45,54*,40,5,46*,-54,1,-3
Cc1csc2ncc(C(=O)Nc3cccc(C(F)(F)F)c3)c(=O)n12,1,68*,-10,-2,7,-2,4,3
CCN(CC(=O)Nc1c(F)cccc1F)C(=O)CCNC(=O)c1ccco1,-2,-3,-7,-1,-6,3,nt,nt
Cc1ccc(/C=N/NC(=O)C(C)Oc2ccccc2[N+](=O)[O-])s1 (stereo not drawn),-1,-1,-3,0,-10,-18,nt,nt
O=C(N/N=C/c1ccccc1O)NC12CC3CC(CC(C3)C1)C2,2,-7,-7,-3,6,-5,nt,nt
Cc1cn(C2CCCCO2)c(=O)nc1NO (stereo not drawn),0,-2,4,-4,-1,-1,nt,nt
Cc1nnc(SC(C)C(=O)Nc2ccc(Cl)cc2Cl)[nH]c1=O (stereo not drawn),-1,16,5,4,-3,0,nt,nt
